From ChEMBL document CHEMBL1152560, “Substituted 2-arylbenzothiazoles as kinase inhibitors: hit-to-lead optimization” (Bioorg Med Chem, 2009)

Experiments:
Angiopoietin-1 receptor [1] = target: T1, Angiopoietin-1 receptor (Homo sapiens, UniProt Q02763); test: Inhibition of TIE2 by microplate scintillation counting
[2] = target: Platelet-derived growth factor receptor beta (Homo sapiens, UniProt P09619); test: Inhibition of PDGFRbeta by microplate scintillation counting
Method in brief: (§1)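 Substrates: tetra(LRRWSLG) for Aurora A/B; poly(Ala,Glu,Lys,Tyr)6:2:5:1 for PDGFRβ; poly(Glu,Tyr)4:1 for TIE2 and VEGFR2. Stopped with 2% H3PO4.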

Aurora kinase A = target: T2, Aurora kinase A (Homo sapiens, UniProt O14965); test: Inhibition of Aurora-A by microplate scintillation counting; method in brief: as §1
T2 sequence (O14965 whole entry): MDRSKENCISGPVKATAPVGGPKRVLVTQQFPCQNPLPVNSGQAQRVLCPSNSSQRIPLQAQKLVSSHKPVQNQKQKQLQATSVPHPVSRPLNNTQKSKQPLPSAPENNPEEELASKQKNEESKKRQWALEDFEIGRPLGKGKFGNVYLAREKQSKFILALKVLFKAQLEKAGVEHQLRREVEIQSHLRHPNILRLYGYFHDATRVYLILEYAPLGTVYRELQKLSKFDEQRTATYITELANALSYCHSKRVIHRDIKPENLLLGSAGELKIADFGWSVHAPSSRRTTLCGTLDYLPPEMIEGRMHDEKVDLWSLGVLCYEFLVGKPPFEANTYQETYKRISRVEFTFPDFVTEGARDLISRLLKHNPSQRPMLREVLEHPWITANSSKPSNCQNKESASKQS

[3] = target: T3, Epidermal growth factor receptor (Homo sapiens, UniProt P00533); test: Inhibition of wild type EGF-R by microplate scintillation counting
T3 sequence (P00533 whole entry): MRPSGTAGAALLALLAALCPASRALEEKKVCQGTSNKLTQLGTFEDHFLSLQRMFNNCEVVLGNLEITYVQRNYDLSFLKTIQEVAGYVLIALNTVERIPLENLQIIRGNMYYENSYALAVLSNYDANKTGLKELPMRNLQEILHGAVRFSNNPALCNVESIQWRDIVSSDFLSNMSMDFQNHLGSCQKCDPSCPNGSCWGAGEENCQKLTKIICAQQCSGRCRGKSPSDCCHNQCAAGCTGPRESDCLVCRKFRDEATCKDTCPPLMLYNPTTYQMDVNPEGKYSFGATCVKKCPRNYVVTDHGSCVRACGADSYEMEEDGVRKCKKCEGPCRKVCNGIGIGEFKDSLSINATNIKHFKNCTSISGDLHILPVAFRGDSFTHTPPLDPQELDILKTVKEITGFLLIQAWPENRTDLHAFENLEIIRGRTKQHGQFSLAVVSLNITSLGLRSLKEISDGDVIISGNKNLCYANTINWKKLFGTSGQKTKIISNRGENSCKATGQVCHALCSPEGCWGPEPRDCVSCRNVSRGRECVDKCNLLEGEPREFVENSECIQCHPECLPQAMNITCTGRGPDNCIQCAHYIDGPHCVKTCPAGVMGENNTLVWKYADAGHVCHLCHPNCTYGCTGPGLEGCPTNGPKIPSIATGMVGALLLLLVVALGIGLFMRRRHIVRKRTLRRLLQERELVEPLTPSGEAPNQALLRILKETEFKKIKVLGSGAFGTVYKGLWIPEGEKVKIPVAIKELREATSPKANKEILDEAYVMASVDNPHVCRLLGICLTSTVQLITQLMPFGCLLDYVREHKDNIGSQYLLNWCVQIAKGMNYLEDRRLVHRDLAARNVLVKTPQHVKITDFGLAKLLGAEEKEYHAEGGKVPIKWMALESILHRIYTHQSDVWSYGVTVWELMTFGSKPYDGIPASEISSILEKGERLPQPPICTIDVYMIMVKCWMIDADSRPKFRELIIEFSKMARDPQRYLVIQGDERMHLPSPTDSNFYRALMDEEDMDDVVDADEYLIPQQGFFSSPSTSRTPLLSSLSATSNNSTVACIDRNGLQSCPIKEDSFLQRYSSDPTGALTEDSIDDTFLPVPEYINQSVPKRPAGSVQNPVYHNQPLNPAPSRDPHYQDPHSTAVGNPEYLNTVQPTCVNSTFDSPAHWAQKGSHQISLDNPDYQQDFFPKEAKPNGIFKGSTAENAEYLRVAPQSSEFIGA

[4] = target: Receptor tyrosine-protein kinase erbB-2 (Homo sapiens, UniProt P04626); test: Inhibition of ERBB2 by microplate scintillation counting
Receptor tyrosine-protein kinase erbB-2, sequence (P04626 whole entry): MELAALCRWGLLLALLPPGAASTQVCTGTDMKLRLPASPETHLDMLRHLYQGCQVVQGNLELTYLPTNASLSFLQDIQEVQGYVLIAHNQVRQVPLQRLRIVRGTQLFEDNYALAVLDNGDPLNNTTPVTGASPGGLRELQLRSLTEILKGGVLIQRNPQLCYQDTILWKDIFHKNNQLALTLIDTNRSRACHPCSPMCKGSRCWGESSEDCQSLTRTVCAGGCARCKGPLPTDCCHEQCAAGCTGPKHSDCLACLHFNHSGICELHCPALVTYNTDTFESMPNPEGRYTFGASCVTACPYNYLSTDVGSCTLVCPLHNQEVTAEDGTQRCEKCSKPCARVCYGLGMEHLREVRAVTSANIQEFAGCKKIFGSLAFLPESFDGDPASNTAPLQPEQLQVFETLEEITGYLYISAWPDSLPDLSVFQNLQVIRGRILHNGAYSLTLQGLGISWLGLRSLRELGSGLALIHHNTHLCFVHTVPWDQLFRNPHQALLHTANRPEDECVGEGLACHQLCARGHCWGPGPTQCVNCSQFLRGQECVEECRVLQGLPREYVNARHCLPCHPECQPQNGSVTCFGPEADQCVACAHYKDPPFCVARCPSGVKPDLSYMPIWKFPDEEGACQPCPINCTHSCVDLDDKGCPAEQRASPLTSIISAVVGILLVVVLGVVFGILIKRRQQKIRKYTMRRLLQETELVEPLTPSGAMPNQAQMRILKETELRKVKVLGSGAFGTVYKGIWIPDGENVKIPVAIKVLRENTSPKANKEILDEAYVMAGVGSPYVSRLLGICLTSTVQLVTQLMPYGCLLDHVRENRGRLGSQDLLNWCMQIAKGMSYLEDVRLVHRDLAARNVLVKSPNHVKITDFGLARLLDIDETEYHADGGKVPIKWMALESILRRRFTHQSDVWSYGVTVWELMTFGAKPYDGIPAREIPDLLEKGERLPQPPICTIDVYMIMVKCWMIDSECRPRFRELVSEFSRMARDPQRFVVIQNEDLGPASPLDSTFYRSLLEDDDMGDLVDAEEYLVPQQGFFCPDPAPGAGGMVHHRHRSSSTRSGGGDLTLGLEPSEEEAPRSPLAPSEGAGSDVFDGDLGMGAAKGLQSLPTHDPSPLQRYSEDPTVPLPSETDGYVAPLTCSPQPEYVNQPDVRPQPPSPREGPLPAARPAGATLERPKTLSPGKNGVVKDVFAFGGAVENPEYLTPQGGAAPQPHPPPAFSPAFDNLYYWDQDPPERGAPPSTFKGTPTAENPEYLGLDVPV
Method in brief: (§2)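 Radiometric FlashPlate assay using recombinant kinase (10–200 ng/well) with poly(Glu,Tyr)4:1 substrate. Buffer: 60 mM HEPES-NaOH pH 7.5, 3 mM MgCl2, 3 mM MnCl2, 3 µM orthovanadate, 1.2 mM DTT, PEG 20000, 1 µM [γ-33P]-ATP. Run 80 min at 30 °C, stopped with H3PO4, and 33P incorporation counted.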

Aurora kinase B = Aurora kinase B (Homo sapiens, UniProt Q96GD4); test: Inhibition of Aurora-B by microplate scintillation counting; method in brief: as §1
[5] = target: Vascular endothelial growth factor receptor 2 (Homo sapiens, UniProt P35968); test: Inhibition of VEGFR2 by microplate scintillation counting
[6] = target: Vascular endothelial growth factor receptor 3 (Homo sapiens, UniProt P35916); test: Inhibition of VEGFR3 by microplate scintillation counting; method in brief: as §2
Vascular endothelial growth factor receptor 3, sequence (P35916 whole entry): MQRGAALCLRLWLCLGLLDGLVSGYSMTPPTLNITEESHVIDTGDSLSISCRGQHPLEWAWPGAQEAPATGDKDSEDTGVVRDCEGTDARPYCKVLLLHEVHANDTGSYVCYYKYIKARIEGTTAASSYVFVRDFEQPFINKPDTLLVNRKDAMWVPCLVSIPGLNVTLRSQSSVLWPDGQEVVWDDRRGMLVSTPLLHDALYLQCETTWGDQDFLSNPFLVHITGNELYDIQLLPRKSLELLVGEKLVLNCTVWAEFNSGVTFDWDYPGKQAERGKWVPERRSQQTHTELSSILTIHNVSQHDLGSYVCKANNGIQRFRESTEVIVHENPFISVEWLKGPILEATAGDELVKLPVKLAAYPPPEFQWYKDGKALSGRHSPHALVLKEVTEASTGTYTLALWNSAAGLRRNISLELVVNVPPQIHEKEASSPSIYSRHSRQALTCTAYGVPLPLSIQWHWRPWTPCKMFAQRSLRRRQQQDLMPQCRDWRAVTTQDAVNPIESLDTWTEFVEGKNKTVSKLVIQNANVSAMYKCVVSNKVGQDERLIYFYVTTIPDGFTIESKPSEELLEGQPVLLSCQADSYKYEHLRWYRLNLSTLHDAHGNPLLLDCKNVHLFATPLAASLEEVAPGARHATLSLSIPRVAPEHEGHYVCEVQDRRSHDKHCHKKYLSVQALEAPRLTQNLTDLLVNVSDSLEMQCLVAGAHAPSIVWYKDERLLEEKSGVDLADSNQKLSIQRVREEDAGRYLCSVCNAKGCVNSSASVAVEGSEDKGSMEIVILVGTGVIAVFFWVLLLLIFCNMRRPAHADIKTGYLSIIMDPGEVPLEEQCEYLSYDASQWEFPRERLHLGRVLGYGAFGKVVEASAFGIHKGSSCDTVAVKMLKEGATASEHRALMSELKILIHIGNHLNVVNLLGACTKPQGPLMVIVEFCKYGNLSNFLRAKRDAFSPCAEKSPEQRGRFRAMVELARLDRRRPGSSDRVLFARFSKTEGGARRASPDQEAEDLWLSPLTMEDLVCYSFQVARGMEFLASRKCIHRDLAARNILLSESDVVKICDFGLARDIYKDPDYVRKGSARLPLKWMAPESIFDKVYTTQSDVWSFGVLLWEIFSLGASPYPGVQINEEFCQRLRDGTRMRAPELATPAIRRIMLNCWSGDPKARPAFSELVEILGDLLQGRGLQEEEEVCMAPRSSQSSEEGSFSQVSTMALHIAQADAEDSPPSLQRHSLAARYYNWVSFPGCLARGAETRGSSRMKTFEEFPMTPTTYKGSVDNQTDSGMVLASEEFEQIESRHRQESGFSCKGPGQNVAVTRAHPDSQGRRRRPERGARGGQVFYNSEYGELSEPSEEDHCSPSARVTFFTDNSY

Angiopoietin-1 receptor [7] = target: T1, Angiopoietin-1 receptor; test: Inhibition of TIE2 in human HCT116 cells by cellular phosphorylation assay; assay type: cell-based, HCT-116
Method in brief: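 TIE2 autophosphorylation in cells expressing the receptor. Compound was applied, cells were stimulated, then lysed with phosphoprotein levels preserved. Phosphorylation was quantified by sandwich ELISA with a receptor-specific capture antibody and anti-phosphotyrosine antibody, relative to the stimulated high control.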

[8] = target: T3, Epidermal growth factor receptor; test: Inhibition of EGFR in human HCT116 cells by cellular phosphorylation assay

Platelet-derived growth factor receptor beta, sequence (P09619 whole entry): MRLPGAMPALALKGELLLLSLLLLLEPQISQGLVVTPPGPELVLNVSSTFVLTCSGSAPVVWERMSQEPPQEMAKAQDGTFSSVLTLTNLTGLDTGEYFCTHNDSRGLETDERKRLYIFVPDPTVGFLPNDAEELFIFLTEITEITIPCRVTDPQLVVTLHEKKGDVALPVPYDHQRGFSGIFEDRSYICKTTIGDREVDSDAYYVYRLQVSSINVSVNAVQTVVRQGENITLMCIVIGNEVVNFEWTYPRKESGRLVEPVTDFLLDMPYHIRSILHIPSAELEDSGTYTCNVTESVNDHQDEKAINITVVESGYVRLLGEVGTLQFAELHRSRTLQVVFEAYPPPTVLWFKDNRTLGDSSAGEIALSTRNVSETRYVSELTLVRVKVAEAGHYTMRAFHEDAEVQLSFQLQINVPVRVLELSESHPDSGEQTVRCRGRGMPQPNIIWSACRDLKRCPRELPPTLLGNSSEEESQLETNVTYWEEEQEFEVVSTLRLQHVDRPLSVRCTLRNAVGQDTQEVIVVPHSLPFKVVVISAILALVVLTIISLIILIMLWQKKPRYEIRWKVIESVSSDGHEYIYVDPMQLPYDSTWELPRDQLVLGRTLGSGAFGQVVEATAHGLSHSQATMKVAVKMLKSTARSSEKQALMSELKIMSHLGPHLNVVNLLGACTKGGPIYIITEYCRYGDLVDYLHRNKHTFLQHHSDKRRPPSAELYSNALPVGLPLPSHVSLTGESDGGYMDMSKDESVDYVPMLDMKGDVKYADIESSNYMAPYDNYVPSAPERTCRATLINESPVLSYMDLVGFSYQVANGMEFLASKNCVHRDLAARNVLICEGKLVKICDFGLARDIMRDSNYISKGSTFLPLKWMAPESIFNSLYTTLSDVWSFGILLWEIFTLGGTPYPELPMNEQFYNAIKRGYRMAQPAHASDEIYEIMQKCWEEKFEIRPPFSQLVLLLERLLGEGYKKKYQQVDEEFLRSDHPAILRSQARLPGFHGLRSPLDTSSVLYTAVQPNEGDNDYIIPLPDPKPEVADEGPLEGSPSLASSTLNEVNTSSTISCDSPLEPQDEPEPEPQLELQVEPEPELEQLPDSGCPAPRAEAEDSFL

Row | Structure (SMILES) | IC50 (Angiopoietin-1 receptor [1]) | IC50 [2] | IC50 (Aurora kinase A) | IC50 [3] | IC50 [4] | IC50 (Aurora kinase B) | IC50 [5] | IC50 [6] | EC50 (Angiopoietin-1 receptor [7]) | EC50 [8]
1 | COc1cc2ncnc(Nc3ccc(-c4nc5ccccc5s4)c(OC)c3)c2cc1OCCCN1CCN(C)CC1 | 1400 nM | 3800 nM | 1600 nM | 15 nM | 47 nM | > 10000 nM | – | – | – | –
2 | COc1cc2ncnc(Nc3ccc(-c4nc5ccccc5s4)cc3)c2cc1OC | – | – | – | – | – | – | 6300 nM | – | – | –
3 | COc1cc2ncnc(Nc3ccc(-c4nc5ccccc5s4)c(O)c3)c2cc1OCCCN1CCN(C)CC1 | 5300 nM | 10000 nM | 300 nM | 3300 nM | > 10000 nM | 640 nM | – | – | – | –
4 | COc1cc2ncnc(Nc3ccc(-c4nc5cc(Cl)ccc5s4)cc3)c2cc1OCCCN1CCN(C)CC1 | 4000 nM | 9900 nM | 400 nM | > 10000 nM | > 10000 nM | 500 nM | – | – | – | –
5 | COc1cc2ncnc(Nc3ccc(-c4nc5ccccc5s4)cc3O)c2cc1OC | – | – | > 10000 nM | 2200 nM | – | 4200 nM | 6900 nM | – | – | –
6 | COc1cc2c(N(C)c3ccc(-c4nc5ccccc5s4)c(OC)c3)ncnc2cc1OCCCN1CCN(C)CC1 | > 10000 nM | > 10000 nM | 3300 nM | – | – | 8000 nM | > 10000 nM | > 10000 nM | – | –
7 | COc1cc(-c2nc3ccccc3s2)ccc1Nc1ncnc2cc(OC)c(OC)cc12 | – | – | > 10000 nM | 63 nM | – | > 10000 nM | > 10000 nM | – | – | –
8 | COc1cc2c(Nc3ccc(-c4nc5ccccc5s4)c(C)c3)ncnc2cc1OCCCN1CCN(C)CC1 | 68 nM | 7900 nM | 230 nM | – | – | 260 nM | 350 nM | 1500 nM | – | –
9 | COc1cc(-c2nc3ccccc3s2)ccc1Nc1ncnc2cc(OC)c(OCCCN3CCN(C)CC3)cc12 | 6100 nM | > 10000 nM | 1300 nM | > 10000 nM | > 10000 nM | 1900 nM | – | – | – | –
10 | COc1cc2c(Nc3ccc(-c4nc5ccccc5s4)cc3C)ncnc2cc1OCCCN1CCN(C)CC1 | 38 nM | 6700 nM | 340 nM | – | 490 nM | 440 nM | – | 340 nM | – | –
11 | COc1cc2ncnc(Nc3ccc(-c4nc5ccccc5s4)cc3F)c2cc1OCCCN1CCN(C)CC1 | 360 nM | 10000 nM | 390 nM | 4500 nM | > 10000 nM | 410 nM | – | – | – | –
12 | COc1cc2ncnc(Nc3ccc(-c4nc5ccccc5s4)c(Cl)c3)c2cc1OCCCN1CCN(C)CC1 | 510 nM | 7700 nM | 690 nM | 44 nM | 180 nM | 4800 nM | – | – | – | –
13 | COc1cc2ncnc(Nc3ccc(-c4nc5cc(C(F)(F)F)ccc5s4)cc3)c2cc1OCCCN1CCN(C)CC1 | > 10000 nM | > 10000 nM | 1200 nM | > 10000 nM | > 10000 nM | 2100 nM | – | – | – | –
14 | COc1cc2c(Nc3ccc(-c4nc5ccccc5s4)cc3OC(F)(F)F)ncnc2cc1OCCCN1CCN(C)CC1 | 590 nM | 9100 nM | 290 nM | > 10000 nM | > 10000 nM | 520 nM | > 10000 nM | > 10000 nM | – | –
15 | COc1cc2ncnc(Nc3ccc(-c4nc5ccccc5s4)cc3O)c2cc1OCCCN1CCN(C)CC1 | 880 nM | > 10000 nM | 800 nM | 230 nM | 2300 nM | 800 nM | – | – | – | –
16 | COc1cc2ncnc(Nc3ccc(-c4nc5ccccc5s4)cc3C)c2cc1OCCCN1CCN(C)CC1 | 350 nM | > 10000 nM | 9400 nM | 1400 nM | 5900 nM | > 10000 nM | – | – | – | –

Further molecules by falling IC50 (Aurora kinase A), results first:

Row | IC50 (Angiopoietin-1 receptor [1]) | IC50 [2] | IC50 (Aurora kinase A) | IC50 [3] | IC50 [4] | IC50 (Aurora kinase B) | IC50 [5] | IC50 [6] | EC50 (Angiopoietin-1 receptor [7]) | EC50 [8] | Structure (SMILES)
17 | 230 nM | > 10000 nM | 230 nM | 350 nM | 3600 nM | 270 nM | 280 nM | 4500 nM | – | – | COc1cc2c(Nc3ccc(-c4nc5ccccc5s4)cc3O)ncnc2cc1OCCCN1CCN(C)CC1
18 | 3100 nM | 8700 nM | 200 nM | 2300 nM | > 10000 nM | 670 nM | – | – | – | – | COc1cc2ncnc(Nc3ccc(-c4nc5ccccc5s4)c(F)c3)c2cc1OCCCN1CCN(C)CC1
19 | 110 nM | 2100 nM | 120 nM | 2 nM | 5 nM | 300 nM | 1200 nM | 7100 nM | > 10000 nM | 9400 nM | COc1cc2c(Nc3ccc(-c4nc5ccccc5s4)c(OC)c3)ncnc2cc1OCCCN1CCN(C)CC1
20 | – | 3800 nM | 110 nM | – | 2200 nM | 510 nM | – | – | – | – | COc1cc2ncnc(Nc3ccc(-c4nc5ccccc5s4)cc3)c2cc1OCCCN1CCN(C)CC1
21 | 120 nM | 4500 nM | 91 nM | 110 nM | 780 nM | 59 nM | 380 nM | 520 nM | > 10000 nM | 33000 nM | COc1cc2c(Nc3ccc(-c4nc5ccccc5s4)c(O)c3)ncnc2cc1OCCCN1CCN(C)CC1
22 | 615 nM | 9200 nM | 85 nM | 6200 nM | > 10000 nM | 90 nM | 2250 nM | 3000 nM | – | – | COc1cc2c(Nc3ccc(-c4nc5ccc(Cl)cc5s4)cc3F)ncnc2cc1OCCCN1CCN(C)CC1
23 | 330 nM | 5100 nM | 65 nM | > 10000 nM | > 10000 nM | 90 nM | 3300 nM | 1700 nM | > 10000 nM | > 10000 nM | COc1cc(-c2nc3ccccc3s2)ccc1Nc1ncnc2cc(OCCCN3CCN(C)CC3)c(OC)cc12
24 | 390 nM | > 10000 nM | 62 nM | 200 nM | 130 nM | 48 nM | 690 nM | 1900 nM | – | – | COc1ccc2nc(-c3ccc(Nc4ncnc5cc(OCCCN6CCN(C)CC6)c(OC)cc45)cc3)sc2c1
25 | 3300 nM | 8200 nM | 60 nM | > 10000 nM | > 10000 nM | 120 nM | > 10000 nM | > 10000 nM | > 10000 nM | > 10000 nM | COc1cc2c(Nc3ccc(-c4nc5cc(C(F)(F)F)ccc5s4)cc3)ncnc2cc1OCCCN1CCN(C)CC1
26 | 410 nM | 8000 nM | 54 nM | 260 nM | 2300 nM | 64 nM | 2500 nM | 9300 nM | – | – | COc1cc2c(Nc3ccc(-c4nc5ccc(Cl)cc5s4)cc3)ncnc2cc1OCCCN1CCN(C)CC1
27 | 37 nM | 3600 nM | 27 nM | – | 38 nM | 78 nM | 120 nM | 470 nM | 10000 nM | – | COc1cc2c(Nc3ccc(-c4nc5ccccc5s4)c(Cl)c3)ncnc2cc1OCCCN1CCN(C)CC1
28 | 29 nM | 4400 nM | 26 nM | 805 nM | 2400 nM | 28 nM | 62 nM | 350 nM | 2100 nM | > 10000 nM | COc1cc2c(Nc3ccc(-c4nc5ccccc5s4)cc3F)ncnc2cc1OCCCN1CCN(C)CC1
29 | 235 nM | 3400 nM | 26 nM | 730 nM | 6950 nM | 41 nM | 335 nM | 865 nM | > 10000 nM | > 10000 nM | COc1cc2c(Nc3ccc(-c4nc5ccc(F)cc5s4)cc3)ncnc2cc1OCCCN1CCN(C)CC1
30 | 510 nM | > 10000 nM | 24 nM | > 10000 nM | > 10000 nM | 62 nM | 610 nM | 1300 nM | > 10000 nM | > 10000 nM | COc1cc2c(Nc3ccc(-c4nc5cc(Cl)ccc5s4)cc3)ncnc2cc1OCCCN1CCN(C)CC1
31 | 54 nM | 1400 nM | 14 nM | 46 nM | 100 nM | 60 nM | 12 nM | 69 nM | – | – | COc1cc2c(Nc3ccc(-c4nc5ccccc5s4)cc3)ncnc2cc1OCCCN1CCN(C)CC1
